# System: HT-29
# Test: Cytotoxicity against human HT-29 cells assessed as growth inhibition after 72 hrs by MTT assay
# Format: functional
# Conditions: HT-29, 72 h
# How it was run: (§1)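 Cells in logarithmic growth kept in DMEM with 10% FBS, 10 mM sodium bicarbonate, penicillin 100 IU/mL, glutamine 4 mM, at 37 °C under 5% CO2. Plated in duplicate at 2500–4000 cells/well. Compound (30 mM DMSO stock) added 24 h after plating. MTT read at 540 nm after 72 h exposure.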
row,Compound,GI50 [µM]
1,O=C(NCC(c1ccccc1)c1ccccc1)c1cc(Br)c(Br)[nH]1,16
2,O=C(NCc1ccc(-c2ccccc2)cc1)c1ccc[nH]1,4.3

# System: not listed separately
# Test: Cytotoxicity against human BE(2)-C cells assessed as growth inhibition after 72 hrs by MTT assay
# Format: functional
# Conditions: not given
# How it was run: as §1
row,Compound,GI50 [µM]
1,O=C(NCC(c1ccccc1)c1ccccc1)c1cc(Br)c(Br)[nH]1,16
2,O=C(NCc1ccc(-c2ccccc2)cc1)c1ccc[nH]1,11

# System: not listed separately
# Test: Cytotoxicity against human H460 cells assessed as growth inhibition at 25 uM after 72 hrs by MTT assay relative to control
# Format: functional
# Conditions: NCI-H460, 72 h, read-out: GI
# How it was run: as §1
row,Compound,inhibition of growth at 25 µM [%]
1,O=C(NCC(c1ccccc1)c1ccccc1)c1cc(Br)c(Br)[nH]1,67
2,O=C(NCc1ccc(-c2ccccc2)cc1)c1ccc[nH]1,59

# System: MCF7
# Test: Cytotoxicity against human MCF7 cells assessed as growth inhibition after 72 hrs by MTT assay
# Format: functional
# Conditions: MCF7, 72 h
# How it was run: as §1
row,Compound,GI50 [µM]
1,O=C(NCC(c1ccccc1)c1ccccc1)c1cc(Br)c(Br)[nH]1,10
2,O=C(NCc1ccc(-c2ccccc2)cc1)c1ccc[nH]1,5.7

# System: A-431
# Test: Cytotoxicity against human A431 cells assessed as growth inhibition after 72 hrs by MTT assay
# Format: functional
# Conditions: A-431, 72 h
# How it was run: as §1
row,Compound,GI50 [µM]
1,O=C(NCC(c1ccccc1)c1ccccc1)c1cc(Br)c(Br)[nH]1,19
2,O=C(NCc1ccc(-c2ccccc2)cc1)c1ccc[nH]1,5.8

# System: not listed separately
# Test: Cytotoxicity against human MIA cells assessed as growth inhibition after 72 hrs by MTT assay
# Format: functional
# Conditions: not given
# How it was run: as §1
row,Compound,GI50 [µM]
1,O=C(NCC(c1ccccc1)c1ccccc1)c1cc(Br)c(Br)[nH]1,18
2,O=C(NCc1ccc(-c2ccccc2)cc1)c1ccc[nH]1,6.5

# System: not listed separately
# Test: Cytotoxicity against human SJ-G2 cells assessed as growth inhibition after 72 hrs by MTT assay
# Format: functional
# Conditions: SJ-G2, 72 h
# How it was run: as §1
row,Compound,GI50 [µM]
1,O=C(NCC(c1ccccc1)c1ccccc1)c1cc(Br)c(Br)[nH]1,27
2,O=C(NCc1ccc(-c2ccccc2)cc1)c1ccc[nH]1,> 50

# System: not listed separately
# Test: Cytotoxicity against human BE(2)-C cells assessed as growth inhibition at 25 uM after 72 hrs by MTT assay relative to control
# Format: functional
# Conditions: read-out: GI
# How it was run: as §1
row,Compound,inhibition of growth at 25 µM [%]
1,O=C(NCC(c1ccccc1)c1ccccc1)c1cc(Br)c(Br)[nH]1,> 100
2,O=C(NCc1ccc(-c2ccccc2)cc1)c1ccc[nH]1,72

# System: A2780
# Test: Cytotoxicity against human A2780 cells assessed as growth inhibition at 25 uM after 72 hrs by MTT assay relative to control
# Format: functional
# Conditions: A2780, 72 h, read-out: GI
# How it was run: as §1
row,Compound,inhibition of growth at 25 µM [%]
1,O=C(NCC(c1ccccc1)c1ccccc1)c1cc(Br)c(Br)[nH]1,94
2,O=C(NCc1ccc(-c2ccccc2)cc1)c1ccc[nH]1,58

# System: A-431
# Test: Cytotoxicity against human A431 cells assessed as growth inhibition at 25 uM after 72 hrs by MTT assay relative to control
# Format: functional
# Conditions: A-431, 72 h, read-out: GI
# How it was run: as §1
row,Compound,inhibition of growth at 25 µM [%]
1,O=C(NCC(c1ccccc1)c1ccccc1)c1cc(Br)c(Br)[nH]1,56
2,O=C(NCc1ccc(-c2ccccc2)cc1)c1ccc[nH]1,81

# System: DU-145
# Test: Cytotoxicity against human DU145 cells assessed as growth inhibition after 72 hrs by MTT assay
# Format: functional
# Conditions: DU-145, 72 h
# How it was run: as §1
row,Compound,GI50 [µM]
1,O=C(NCC(c1ccccc1)c1ccccc1)c1cc(Br)c(Br)[nH]1,21
2,O=C(NCc1ccc(-c2ccccc2)cc1)c1ccc[nH]1,6.5

# System: not listed separately
# Test: Cytotoxicity against human U87 cells assessed as growth inhibition at 25 uM after 72 hrs by MTT assay relative to control
# Format: functional, U-87MG ATCC
# Conditions: U-87 MG, read-out: GI
# How it was run: as §1
row,Compound,inhibition of growth at 25 µM [%]
1,O=C(NCC(c1ccccc1)c1ccccc1)c1cc(Br)c(Br)[nH]1,48
2,O=C(NCc1ccc(-c2ccccc2)cc1)c1ccc[nH]1,77

# System: DU-145
# Test: Cytotoxicity against human DU145 cells assessed as growth inhibition at 25 uM after 72 hrs by MTT assay relative to control
# Format: functional
# Conditions: DU-145, 72 h, read-out: GI
# How it was run: as §1
row,Compound,inhibition of growth at 25 µM [%]
1,O=C(NCC(c1ccccc1)c1ccccc1)c1cc(Br)c(Br)[nH]1,56
2,O=C(NCc1ccc(-c2ccccc2)cc1)c1ccc[nH]1,87

# System: MCF7
# Test: Cytotoxicity against human MCF7 cells assessed as growth inhibition at 25 uM after 72 hrs by MTT assay relative to control
# Format: functional
# Conditions: MCF7, 72 h, read-out: GI
# How it was run: as §1
row,Compound,inhibition of growth at 25 µM [%]
1,O=C(NCC(c1ccccc1)c1ccccc1)c1cc(Br)c(Br)[nH]1,> 100
2,O=C(NCc1ccc(-c2ccccc2)cc1)c1ccc[nH]1,79

# System: not listed separately
# Test: Cytotoxicity against mouse SMA cells assessed as growth inhibition at 25 uM after 72 hrs by MTT assay relative to control
# Format: functional
# Conditions: read-out: GI
# How it was run: as §1
row,Compound,inhibition of growth at 25 µM [%]
1,O=C(NCC(c1ccccc1)c1ccccc1)c1cc(Br)c(Br)[nH]1,80
2,O=C(NCc1ccc(-c2ccccc2)cc1)c1ccc[nH]1,53

# System: not listed separately
# Test: Cytotoxicity against human MIA cells assessed as growth inhibition at 25 uM after 72 hrs by MTT assay relative to control
# Format: functional
# Conditions: read-out: GI
# How it was run: as §1
row,Compound,inhibition of growth at 25 µM [%]
1,O=C(NCC(c1ccccc1)c1ccccc1)c1cc(Br)c(Br)[nH]1,69
2,O=C(NCc1ccc(-c2ccccc2)cc1)c1ccc[nH]1,74

# System: HT-29
# Test: Cytotoxicity against human HT-29 cells assessed as growth inhibition at 25 uM after 72 hrs by MTT assay relative to control
# Format: functional
# Conditions: HT-29, 72 h, read-out: GI
# How it was run: as §1
row,Compound,inhibition of growth at 25 µM [%]
1,O=C(NCC(c1ccccc1)c1ccccc1)c1cc(Br)c(Br)[nH]1,82
2,O=C(NCc1ccc(-c2ccccc2)cc1)c1ccc[nH]1,78

# System: not listed separately
# Test: Cytotoxicity against mouse SMA cells assessed as growth inhibition after 72 hrs by MTT assay
# Format: functional
# Conditions: not given
# How it was run: as §1
row,Compound,GI50 [µM]
1,O=C(NCC(c1ccccc1)c1ccccc1)c1cc(Br)c(Br)[nH]1,11
2,O=C(NCc1ccc(-c2ccccc2)cc1)c1ccc[nH]1,21

# System: SW480
# Test: Cytotoxicity against human SW480 cells assessed as growth inhibition after 72 hrs by MTT assay
# Format: functional
# Conditions: SW480, 72 h
# How it was run: as §1
row,Compound,GI50 [µM]
1,O=C(NCC(c1ccccc1)c1ccccc1)c1cc(Br)c(Br)[nH]1,34
2,O=C(NCc1ccc(-c2ccccc2)cc1)c1ccc[nH]1,4.3

# System: SW480
# Test: Cytotoxicity against human SW480 cells assessed as growth inhibition at 25 uM after 72 hrs by MTT assay relative to control
# Format: functional
# Conditions: SW480, 72 h, read-out: GI
# How it was run: as §1
row,Compound,inhibition of growth at 25 µM [%]
1,O=C(NCC(c1ccccc1)c1ccccc1)c1cc(Br)c(Br)[nH]1,33
2,O=C(NCc1ccc(-c2ccccc2)cc1)c1ccc[nH]1,93

# System: A2780
# Test: Cytotoxicity against human A2780 cells assessed as growth inhibition after 72 hrs by MTT assay
# Format: functional
# Conditions: A2780, 72 h
# How it was run: as §1
row,Compound,GI50 [µM]
1,O=C(NCC(c1ccccc1)c1ccccc1)c1cc(Br)c(Br)[nH]1,13
2,O=C(NCc1ccc(-c2ccccc2)cc1)c1ccc[nH]1,11

# System: not listed separately
# Test: Cytotoxicity against human U87 cells assessed as growth inhibition after 72 hrs by MTT assay
# Format: functional, U-87MG ATCC
# Conditions: U-87 MG
# How it was run: as §1
row,Compound,GI50 [µM]
1,O=C(NCC(c1ccccc1)c1ccccc1)c1cc(Br)c(Br)[nH]1,36
2,O=C(NCc1ccc(-c2ccccc2)cc1)c1ccc[nH]1,11

# System: not listed separately
# Test: Cytotoxicity against human SJ-G2 cells assessed as growth inhibition at 25 uM after 72 hrs by MTT assay relative to control
# Format: functional
# Conditions: SJ-G2, 72 h, read-out: GI
# How it was run: as §1
row,Compound,inhibition of growth at 25 µM [%]
1,O=C(NCC(c1ccccc1)c1ccccc1)c1cc(Br)c(Br)[nH]1,56
2,O=C(NCc1ccc(-c2ccccc2)cc1)c1ccc[nH]1,33

# System: not listed separately
# Test: Cytotoxicity against human H460 cells assessed as growth inhibition after 72 hrs by MTT assay
# Format: functional
# Conditions: NCI-H460, 72 h
# How it was run: as §1
row,Compound,GI50 [µM]
1,O=C(NCC(c1ccccc1)c1ccccc1)c1cc(Br)c(Br)[nH]1,18
2,O=C(NCc1ccc(-c2ccccc2)cc1)c1ccc[nH]1,> 50

# Source: ChEMBL document CHEMBL3112444, “Synthesis and anticancer activity of focused compound libraries from the natural product lead, oroidin” (2014)
